According to ChEMBL document CHEMBL1149185, “Uncharged AZT and D4T derivatives of phosphonoformic and phosphonoacetic acids as anti-HIV pronucleosides” (J Med Chem, 2004):

Assays:
MT4 [1] = assay: 50% inhibition of MT-4 cell proliferation.; type: functional; conditions: Homo sapiens, read-out: CD50 (the source's name)
In short: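 MT-4 cells in RPMI-1640 with 10% FBS, cultured 3 days with compound at 0.001-200 µg/mL, triplicate per dose. Cell concentration and viability measured by trypan blue dye exclusion, and CD50 calculated.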

MT4 [2] = assay: 50% inhibition of HIV replication in MT-4 cells; type: functional; conditions: Homo sapiens, read-out: ID50 (the source's name)
In short: (§1)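 HIV-1-infected MT-4 cells (MOI 0.2-0.5; cells at 2 × 10^6 cells/mL, viability >90%) in RPMI-1640 with 10% FBS, L-glutamine, gentamycin and lincomycin. Cultured 3 days with compound at 0.001-100 µg/mL, triplicate per dose. Replication measured as p24 antigen by immunoassay.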

MT4 [3] = assay: Ratio of CD50 to ID50 was determined; type: functional, Homo sapiens
[4] = Half life for hydrolysis of compound in phosphate buffer of pH 7.2 at 20 degree C; type: ADME
MT4 [5] = assay: 90% inhibition of HIV replication in MT-4 cells; type: functional, Homo sapiens; in short: as §1
[6] = Half life for the hydrolysis of compound in human blood serum; type: ADME, cell-free, Plasma

| Structure (SMILES) | CC50 (MT4 [1]) | IC50 (MT4 [2]) | IS (MT4 [3]) | half-life [4] | ID90 (MT4 [5]) | half-life [6] |
| --- | --- | --- | --- | --- | --- | --- |
| CCOC(=O)CP(=O)(OCC1C=CC(n2cc(C)c(=O)[nH]c2=O)O1)OC1CCCCC1 (stereo not drawn) | 131 µM | > 10 µM | <13 |  |  |  |
| CCOP(=O)(OCC1OC(n2cc(C)c(=O)[nH]c2=O)CC1N=[N+]=[N-])C(=O)NCCc1ccccc1 (stereo not drawn) | 177 µM | 0.009 µM | 19711 | 10 h |  |  |
| Cc1cn([C@H]2C[C@H](N=[N+]=[N-])[C@@H](CO)O2)c(=O)[nH]c1=O [ZIDOVUDINE] | 188 µM | 0.017 µM | 11029 |  | 0.75 µM |  |
| CCOC(=O)CP(=O)(OCC1OC(n2cc(C)c(=O)[nH]c2=O)CC1N=[N+]=[N-])OC1CCCCC1 (stereo not drawn) | 280 µM | 0.4 µM | 700 | > 8 h | 1.4 µM |  |
| CCOC(=O)CP(=O)(OCC)OCC1C=CC(n2cc(C)c(=O)[nH]c2=O)O1 (stereo not drawn) | 136 µM | > 10 µM | <13 | > 8 h |  |  |
| Cc1cn([C@H]2C=C[C@@H](CO)O2)c(=O)[nH]c1=O [STAVUDINE] |  | 0.24 µM | 1308 |  | 23.8 µM |  |
| CCOP(=O)(OCC1C=CC(n2cc(C)c(=O)[nH]c2=O)O1)C(N)=O (stereo not drawn) | 214 µM | 0.03 µM | 7143 | 7 h | 7.21 µM | 0.35 h |
| CCOC(=O)P(=O)(OCC)OCC1C=CC(n2cc(C)c(=O)[nH]c2=O)O1 (stereo not drawn) | 136 µM | 0.23 µM | 591 | 0.5 h | 21.7 µM |  |
| CCOP(=O)(OCC1C=CC(n2cc(C)c(=O)[nH]c2=O)O1)C(=O)NCCc1ccccc1 (stereo not drawn) | 66.9 µM | 0.043 µM | 1555 | > 20 h |  |  |
| CCOP(=O)(OCC1C=CC(n2cc(C)c(=O)[nH]c2=O)O1)C(=O)NC (stereo not drawn) | 85.7 µM | 0.013 µM | 6592 | 15 h | 0.27 µM |  |
| CCOC(=O)CP(=O)(OCC)OCC1OC(n2cc(C)c(=O)[nH]c2=O)CC1N=[N+]=[N-] (stereo not drawn) | > 224 µM | 0.23 µM | >974 |  |  |  |
| CCOC(=O)P(=O)(OCC)OCC1OC(n2cc(C)c(=O)[nH]c2=O)CC1N=[N+]=[N-] (stereo not drawn) | 116 µM | 0.0071 µM | 16338 | 0.167 h | 0.016 µM |  |
| CCOP(=O)(CC(N)=O)OCC1C=CC(n2cc(C)c(=O)[nH]c2=O)O1 (stereo not drawn) | 268 µM | 5.4 µM | 49.6 | > 24 h | 18.8 µM | > 24 h |
| CCOP(=O)(CC(N)=O)OCC1OC(n2cc(C)c(=O)[nH]c2=O)CC1N=[N+]=[N-] (stereo not drawn) | 456 µM | 0.29 µM | 1573 | > 20 h | 1.68 µM |  |
| CCOP(=O)(OCC1OC(n2cc(C)c(=O)[nH]c2=O)CC1N=[N+]=[N-])C(N)=O (stereo not drawn) | 249 µM | 0.002 µM | 124300 | 2.5 h | 0.019 µM | 0.117 h |
| CCOP(=O)(OCC1OC(n2cc(C)c(=O)[nH]c2=O)CC1N=[N+]=[N-])C(=O)NC (stereo not drawn) | 113 µM | 0.00024 µM | 470416 | 6 h | 0.0072 µM |  |
